CCR6 antagonist: blocks CCL20-driven beta-arrestin recruitment at human CCR6. CHO-K1 CCR6 PathHunter beta-arrestin, luminescence, CCL20-stimulated. AID 493098. inhibition, % at 20 µM. 340,000 tested, 0.49% active;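 active means compounds whose inhibition of the agonist-driven luminescence signal at 20 µM reaches about 50%, limit read from the data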;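 further: cells stimulated with CCL20 at 14 nM final; plate controls were DMSO with CCL20 for no effect and DMSO without agonist for full effect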
Target sequence (P51684 whole entry, looked up): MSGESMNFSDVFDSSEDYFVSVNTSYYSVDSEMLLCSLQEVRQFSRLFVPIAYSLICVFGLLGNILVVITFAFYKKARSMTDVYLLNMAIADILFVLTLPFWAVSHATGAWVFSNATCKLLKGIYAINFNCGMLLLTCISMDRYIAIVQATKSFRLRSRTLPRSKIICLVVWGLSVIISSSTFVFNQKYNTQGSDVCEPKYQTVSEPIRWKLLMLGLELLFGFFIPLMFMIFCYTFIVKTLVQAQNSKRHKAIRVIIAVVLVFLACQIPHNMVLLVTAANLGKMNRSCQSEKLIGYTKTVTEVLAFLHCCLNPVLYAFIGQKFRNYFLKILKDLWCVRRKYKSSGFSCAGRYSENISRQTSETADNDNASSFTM
EBI2 block: EBI2 (human) antagonism | 360,000 tested, 0.81% active | EBI2 beta-arrestin recruitment, luminescence, 7a,25-OHC stimulated | P32249 | inhibition, % at 5 µM; in the data active means inhibition above about 38%;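 further: enzyme fragment complementation signal reports receptor beta-arrestin coupling in cells; 0% = agonist plus DMSO wells and 100% = wells without agonist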
APJ antag: blocks the human apelin receptor APJ | CHO-K1 APJ beta-arrestin complementation, luminescence | inhibition, % at 20 µM | 330,000 tested, 0.32% active | AID 2521;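 active means inhibition above about 40% at 20 µM, limit read from the data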;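 further: cells challenged with 10 nM apelin-13 agonist together with compound; plate controls were apelin-13 plus DMSO wells for no effect and DMSO wells lacking apelin-13 for full effect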
APJ agonist: activates the human apelin receptor APJ; P35414; CHO-K1 APJ PathHunter beta-arrestin, luminescence; 0% DMSO wells, 100% apelin; activation, % at 20 µM; 330,000 tested, 0.11% active;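 active means activation more than six SD over the plate average, tested at 20 µM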;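 further: 0% = DMSO alone and 100% = apelin-13 at 10 nM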
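Test system: CHO-K1 APJ beta-arrestin complementation cell line. Amount: cell density 1000 per well. Controls: DMSO negative, 10 nM Apelin-13 positive. Signal: luminescent beta-gal fragment complementation, chemiluminescent substrate. Read-out basis: agonist-driven arrestin binding to APJ. Timing: compound stimulation 90 min at 25 °C, detection 60 min.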
CXCR6 inh: blocks human CXCR6 beta-arrestin recruitment. inhibition, % at 20 µM. O00574. CHO-K1 PathHunter CXCR6 beta-arrestin, luminescence. 360,000 tested, 0.36% active; in the data active means inhibition above about 34%, passing the limit was not always enough;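 further: antagonist mode with CXCL16 agonist at 10 nM final; 0% = 10 nM CXCL16 with DMSO and 100% = unstimulated wells without agonist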
APJ antag conf: APJ receptor antagonism confirmation; shares compounds with APJ antag; APJ beta-arrestin recruitment, luminescence, antagonist mode; inhibition, % at 20 µM; 950 tested, 66% active; AID 2766; in the data active means inhibition above about 50%
Active calls of the source: *; . = not tested or not shown. An excerpt weighted towards active compounds, which were near 1.5% of everything screened.

SMILES	CCR6 antagonist	EBI2 block	APJ antag	APJ agonist	CXCR6 inh	APJ antag conf
Cc1nsc(Nc2ccc([N+](=O)[O-])cc2)c1C#N	56*	23	71*	-8	50*	88*
O=C1N=C(N2CCCCC2)SC1=C1CCCCC1	5	-3	8	-3	-1	.
CNC(=O)c1nnsc1S(=O)(=O)c1ccc(Cl)cc1	77*	-6	47*	-3	64*	70*
NS(=O)(=O)c1ccc(CCNc2ccn3nc(-c4ccccc4)cc3n2)cc1	.	10	.	.	-4	.
Oc1c(Cl)cc(Cl)cc1CNc1ccc(Br)cn1	-4	0	2	10	5	.
CC(C)C(NC(=O)C1CCCCC1)C(=O)NCc1ccccn1 (stereo unspecified)	1	3	14	-4	2	.
COc1ccc(N=Nc2ccc(O)c3ncccc23)cc1	38	12	46*	-9	23	84*
CCCCCCN1C[C@@H](O)[C@H](n2cc(C3CC3)nn2)C[C@@H]1c1ccc(C)cc1	.	0	.	.	0	.
CCN1CCN(C(=O)C(C)Sc2nnc3nc(C)cc(C)n23)CC1 (stereo unspecified)	7	-2	0	-3	-2	.
COc1ccc2c(c1)C(=O)[C@H](O)[C@@H](c1ccc(OC)c(Br)c1)O2	62*	.	58*	-21	.	103*
CCOc1ccc2nc(N=NC3=C(O)CC(C)(C)CC3=O)sc2c1	34	3	41*	-6	30	51*
CCOC(=O)C1=C(C)N=c2s/c(=C/c3cccc([N+](=O)[O-])c3O)c(=O)n2C1c1ccc(OC)cc1OC (stereo unspecified)	64*	-5	57*	-7	41*	98*
COC(=O)c1c(-c2ccccc2)oc2c1C(OCCO)CCC2 (stereo unspecified)	.	-6	.	.	4	.
COc1cc(/C=C2\SC(=S)N(NC(C)=O)C2=O)ccc1OC(=O)c1ccco1	47	-23	-13	-7	27	.
COc1cccc(N=Nc2ccc3cccnc3c2O)c1	42	32	61*	-10	21	61*
COc1cccc(-c2cc(C(=O)N3CCN(S(=O)(=O)c4ccccc4)CC3)[nH]n2)c1	-1	35	-37	-2	-4	.
COc1ccc(-c2nc3ccccc3[nH]2)cc1	-1	-6	6	1	-2	.
O=C1OCC(CO)(CO)N=C1NNc1cc(Cl)ccc1Cl	33	2	70*	-11	32	74*
O=C1OCCC1Sc1nnc(-c2ccccc2Br)n1Cc1ccccc1 (stereo unspecified)	6	1	2	-2	-4	.
Nc1ccc(-c2c3ccc(=O)cc-3oc3cc(O)ccc23)cc1C(=O)O	42	4	41*	-5	32	42
NNc1nc(-c2ccccc2)cc(-c2ccccc2)n1	63*	15	97*	-11	45*	122*
COc1ccccc1NC(=O)CCC(=O)OCC(=O)c1ccc(C)c([N+](=O)[O-])c1	35	11	50*	-23	33	62*
O=C(/C=C/C=C/c1ccc2c(c1)OCO2)N1CCCCC1	6	7	-58	-2	7	.
Cc1cccc(N2CCN(C(=O)c3ccncc3)CC2)c1C	-9	-8	-10	-2	1	.
COc1ccc(C(=O)Nc2ncccc2C)cc1S(=O)(=O)N1CCOCC1	10	-3	-55	6	-9	.
SMILES	CCR6 antagonist	EBI2 block	APJ antag	APJ agonist	CXCR6 inh	APJ antag conf
COc1ccc(C=C(C#N)C(=O)c2ccccc2)cc1	.	0	.	.	6	.
C/C(=N\O)C(=O)C(CN1CCCCC1)CN1CCCCC1	51*	-5	42*	-1	24	23
Cc1cc(Cn2nnc3ccccc32)c(O)c(C(C)(C)C)c1	-2	4	43*	-5	0	2
O=[N+]([O-])c1ccc(O)c(-c2nc(-c3ccccc3)c(-c3cccs3)[nH]2)c1	45	-9	42*	-6	28	54*
COc1cc(/C=C2\C(=O)ON=C2c2ccccc2)cc(Br)c1O	58*	-22	43*	-7	28	95*
COc1ccc(C)cc1NC(=O)COC(=O)Cc1c[nH]c2ccccc12	.	-4	.	.	-5	.
CCCN(CCC)c1nc(-c2ccccn2)nc2ccccc12	35	-3	41*	-10	37	80*
CN(C)c1ccc2nc3c(=O)[nH]c(=O)nc-3n(CC(O)C(O)C(O)CO)c2c1 (stereo unspecified)	33	5	70*	-9	28	70*
Nc1[nH]n2c(=O)cc(-c3ccccc3)nc2c1N=Nc1ccc(S(N)(=O)=O)cc1	51*	12	42*	-7	22	65*
COc1ccc(CCC(=O)Nc2ccc(Cn3ccnc3)cc2)cc1	8	16	-28	-3	-6	.
CN1CCCC(OC(=O)c2cc(Br)ccc2Cl)C1 (stereo unspecified)	16	3	51*	-4	0	35
CCOc1cc(/C=C2\NC(=O)NC2=O)cc([N+](=O)[O-])c1O	36	8	43*	-4	22	35
COc1ccc(OCCNC(=O)c2ccc(C)cc2)cc1	11	38	-4	-1	1	.
CN(Cc1ccccc1)C(=O)COC(=O)COc1ccc(Cl)cc1	3	2	2	2	-4	.
COc1cc(C=O)ccc1OCC(=O)Nc1ccc2c(c1)OCO2	1	-8	-10	0	2	.
O=C1NN(c2ccccc2)C(=O)/C1=C\c1ccc(-c2cc([N+](=O)[O-])ccc2O)o1	62*	17	46*	-11	43*	93*
Cc1ccc2nc(-c3cccc(SC4CCCCC4)c3)c(NC3CCCCC3)n2c1	34	31	4	-1	17	.
Cc1cc(C(=O)OCC(=O)c2ccc(Cl)c([N+](=O)[O-])c2)c2cccc(C)c2n1	45	3	11	-5	26	.
O=C(C[n+]1ccc(-c2cc(C(=O)Nc3cccc(C(F)(F)F)c3)c3ccccc3n2)cc1)c1cccc([N+](=O)[O-])c1	38	-9	52*	-5	27	63*
COC(=O)[C@@]12C[C@@H](CC(=O)N3CCC(c4ccccc4)CC3)C(=O)N(Cc3ccc4c(c3)OCO4)C1=CCC(C)(C)C2	.	21	.	.	.	.
O=C(NC(=S)Nc1ccccc1C(=O)O)c1cncc(Br)c1	-6	1	21	-4	-12	.
O=[N+]([O-])c1cccc(-c2nc(-c3ccccc3)c(-c3cccs3)[nH]2)c1	-4	6	-1	-3	7	.
Cc1ccc(/C=C/C(=O)N2CCN(Cc3ccccc3)CC2)o1	9	2	8	3	-3	.
O=C(COC(=O)c1ccc(Br)o1)c1ccc(S(=O)(=O)N2CCCCC2)cc1	64*	30	68*	-12	44*	90*

Screening data as filed in PubChem BioAssay.
